In the library only some 3% were active in any assay of this set; here they are far more common.
MEKK2mut PB1 HTS: signal of MEK5 binding to mutant human MEKK2 PB1 domain; bead flow cytometry, Alexa488-MEK5 binding to MEKK2 mutant; percent response, % at 10 µM; hit rate 0.35% among 290,000; in the data active = percent response above about 24%, passing the limit was not always enough
Apaf1 inhib: blocks human Apaf-1 apoptosome activity; O14727; reconstituted apoptosome caspase-3 activity, DEVD-Rh110 fluorescence; inhibition, % at 20 µM; hit rate 0.71% among 330,000; AID 489030; active = inhibition of at least 40% at 20 µM;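 also: plate controls were DMSO wells for no effect and DEVD-CHO caspase inhibitor wells for full effect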
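detection = Rh110 fluorescence intensity | test system = biochemical Apaf-1 apoptosome reconstitution | also added = cytochrome c and DEVD-Rh110 substrate | schedule = 30 min plus 50 min, RT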
MEKK3 PB1 HTS: raises or lowers MEK5 binding to the human MEKK3 PB1 domain; Q99759; hit rate 1.4% among 290,000; binding response (% of control), % at 10 µM; bead-based flow cytometry, Alexa488-MEK5 binding to MEKK3; actives lie on both sides; 0 = blocked by unlabeled MEK5, 100 = vehicle;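 active = binding response more than 3 SD above or below the average of its plate-row segment, actives on both sides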;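 also: Alexa488 bead fluorescence after subtracting the streptavidin-only scavenger bead signal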
MEKK2wt PB1 HTS: raises or lowers MEK5 binding to wildtype human MEKK2 PB1 domain; Q9Y2U5; bead flow cytometry, Alexa488-MEK5 binding to MEKK2 WT; actives lie on both sides; binding response (% of control), % at 10 µM; hit rate 1.1% among 290,000; AID 1531; in the data active = binding response below about 67% or above about 130%
UBC13 polyUb: inhibitors of human UBC13 polyubiquitin chain formation | inhibition, % at 20 µM | TR-FRET | P61088 | AID 485273 | hit rate 0.47% among 330,000; in the data active = inhibition above about 45%, passing the limit was not always enough
UCH37 inh: human UCH37 deubiquitinating enzyme inhibition; Q9Y5K5; purified proteasome/UCH37, Ub-AMC cleavage fluorescence; inhibition, % (concentration not given with the values); hit rate 0.33% among 330,000;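 active = mean inhibition over replicate wells above about 20%, limit read from the data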;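 also: 0% = compound-free wells with enzyme and 100% = wells lacking proteasome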
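Schedule: 30 min plus 25 min, room temperature / Material: human UCH37 within purified proteasomes / Technique: AMC fluorescence intensity at 355/460 nm / Buffer or medium: pH 7.4 Tris-HCl (50 mM) with ovalbumin, ATP-MgCl2, DTT / Controls: wells without proteasome as full block, compound-free enzyme plus substrate as uninhibited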
MEKK2wt confirm: raises or lowers MEK5 binding to wildtype human MEKK2, retest | binding response (% of control), % at 10 µM | bead flow cytometry, Alexa488-MEK5 binding to MEKK2 WT; actives lie on both sides | hit rate 2.4% among 5,900 | shares compounds with MEKK3 PB1 HTS; in the data active = binding response below about 16% or above about 210%; inactive = in between
MEKK2mut-MEK5: signal of MEK5 binding to mutant human MEKK2, retest | hit rate 2% among 5,900 | percent response, % at 10 µM | AID 1893 | bead flow cytometry, Alexa488-MEK5 binding to MEKK2 mutant | shares compounds with MEKK3 PB1 HTS; in the data active = percent response mostly above about 71%, no sharp cut-off; inactive = mostly below about 38%;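 also: higher means compound restores mutant binding toward wildtype level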
MEKK3-MEK5 inh: MEKK3-MEK5 PB1 inhibition, single concentration confirmation | hit rate 1.8% among 5,900 | bead flow cytometry, Alexa488-MEK5 binding to MEKK3; active compounds read low | shares compounds with MEKK3 PB1 HTS | binding response (% of control), % at 10 µM;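 active = binding response below 72% of control, or above a set upper limit, though filed actives all read lower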;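 also: 100% = DMSO only wells and 0% = binding blocked by excess unlabeled MEK5; lower values mean stronger disruption of MEK5 binding to MEKK3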
An asterisk follows results filed as active; ! = a repeat was not active; [ ] = dose if it differs, or a comment.

Screening COc1cc(CNCCc2ccccc2)cc(Br)c1OCC(=O)Nc1ccccc1C returned MEKK2mut PB1 HTS 33, Apaf1 inhib 12, MEKK3 PB1 HTS 95, MEKK2wt PB1 HTS 182*, UBC13 polyUb 42, UCH37 inh 3, MEKK2wt confirm 137, MEKK2mut-MEK5 15 and MEKK3-MEK5 inh 106.
`CC(OC(=O)c1cccnc1Cl)C(=O)Nc1ccc(S(N)(=O)=O)cc1` (centres undefined) gave MEKK2mut PB1 HTS -10, Apaf1 inhib 4, MEKK3 PB1 HTS 101, MEKK2wt PB1 HTS 92, UBC13 polyUb 1 and UCH37 inh 1.
CCN1CCN(C(=S)Nc2ccc(C(C)=O)cc2)CC1 was read as MEKK2mut PB1 HTS -23, Apaf1 inhib -8, MEKK3 PB1 HTS 71, MEKK2wt PB1 HTS 78, UBC13 polyUb -6 and UCH37 inh 5.
Cc1cc(C)cc(OCC(=O)Nc2ccc3c(c2)C(=O)c2ccccc2C3=O)c1 was read as MEKK2mut PB1 HTS 0, Apaf1 inhib 2, MEKK3 PB1 HTS 139*, MEKK2wt PB1 HTS 104, UBC13 polyUb -12, UCH37 inh 3, MEKK2wt confirm 95, MEKK2mut-MEK5 0 and MEKK3-MEK5 inh 97.
For COc1ccc(-c2csc(NC(=O)CS(=O)(=O)c3ccccc3)n2)cc1 the results were Apaf1 inhib 13, UBC13 polyUb 0 and UCH37 inh -3.
Screening CCC(=O)N(C)CCc1cc2c(c(OC)c1/C=N/NC(=O)c1ccc(Br)cc1)OCO2 returned MEKK2mut PB1 HTS 0, Apaf1 inhib 17, MEKK3 PB1 HTS 131*, MEKK2wt PB1 HTS 99, UBC13 polyUb -8, MEKK2wt confirm 67, MEKK2mut-MEK5 -10 and MEKK3-MEK5 inh 85.
CCC12OC(=N)C(C#N)(C1C)C(C#N)(C#N)C(c1ccccc1)O2 (centres undefined) was read as MEKK2mut PB1 HTS 0, Apaf1 inhib 1, MEKK3 PB1 HTS 141*, MEKK2wt PB1 HTS 109, UBC13 polyUb 0, UCH37 inh -481, MEKK2wt confirm 108, MEKK2mut-MEK5 3 and MEKK3-MEK5 inh 103.
Screening COC(=O)c1c(NC(=O)c2ccccc2F)sc(C(=O)N2CCOCC2)c1C returned MEKK2mut PB1 HTS -3, Apaf1 inhib 8, MEKK3 PB1 HTS 99, MEKK2wt PB1 HTS 97, UBC13 polyUb 9 and UCH37 inh -15.
Screening O=C(O)C(Cc1ccc(O)cc1)N1C(=O)c2c(Cl)c(Cl)c(Cl)c(Cl)c2C1=O (centres undefined) returned Apaf1 inhib -12, UBC13 polyUb 1 and UCH37 inh 1.
Screening O=C(COc1ccccc1)NCC(c1ccco1)N1CCN(c2ccccc2F)CC1 (centres undefined) returned Apaf1 inhib 19, UBC13 polyUb -3 and UCH37 inh 3.
For CN(C)CCN(C(=O)/C=C/c1cccs1)c1nc2ccc(F)cc2s1 the results were MEKK2mut PB1 HTS 21, Apaf1 inhib 4, MEKK3 PB1 HTS 102, MEKK2wt PB1 HTS 127, UBC13 polyUb 16 and UCH37 inh -5.
For COc1ccccc1N1CCN(CC(O)COc2cccc3ccccc23)CC1 (centres undefined) the results were MEKK2mut PB1 HTS 1, Apaf1 inhib 16, MEKK3 PB1 HTS 75*![inhibitor], MEKK2wt PB1 HTS 95, UBC13 polyUb 25, UCH37 inh 2, MEKK2wt confirm 119, MEKK2mut-MEK5 14 and MEKK3-MEK5 inh 106.

Screening results: PubChem BioAssay, several laboratories
